Experimental data: ChEMBL document CHEMBL3421557, “Sesamol reduces the atherogenicity of electronegative L5 LDL in vivo and in vitro” (J Nat Prod, 2015)
Calls of active or inactive are those of the source. The rule behind the calls is not given here.

How the values were obtained:
Syrian golden hamster = test: Antiatherogenic activity in high-fat diet fed Syrian hamster assessed as downregulation of active caspase-3 expression in aorta at 50 to 100 mg/kg, po administered for 16 weeks by immunohistochemical analysis; format: functional, organism-based; details: Mesocricetus auratus
Homo sapiens [1] = species on record: Homo sapiens; test: Inhibition of L5-induced caspase-3 activation in HAEC preincubated for 30 mins followed by L5 induction measured after 24 hrs by immunoblot analysis; format: functional
How it was run: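 HAECs pretreated 30 min with vehicle (0.1% DMSO) or agent (0.3–3 µM), then ± L5 (50 µg/mL) 24 h. Cleaved caspase-3 immunoblot normalized to β-actin relative to vehicle control. Densitometry, n = 4, mean ± SD, Student's t-test.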

[2] = biological target: Oxidized low-density lipoprotein receptor 1 (Homo sapiens) (UniProt P78380); test: Inhibition of LOX1-induced DiI-L5 endocytosis in HAEC at 3 uM preincubated for 30 mins followed by DiI-L5 treatment measured after 8 hrs by fluorescence microscopic analysis
How it was run: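 L5 labeled with DiI (1 mg/mL L5 with 80 µM DiI, 37 °C overnight), re-isolated by ultracentrifugation and dialyzed. HAECs were pretreated ± 3 µM agent for 30 min, then given DiI-L5 (50 µg/mL) for 8 h. Internalization was imaged by fluorescence microscopy with Hoechst nuclear counterstain.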

Homo sapiens [3] = species on record: Homo sapiens; test: Inhibition of L5-induced LOX1 expression in HAEC at 0.3 to 3 uM by immunoblot analysis; format: functional
How it was run: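 HAECs exposed to agent at the indicated concentrations with L5 (50 µg/mL). LOX-1 immunoblot on lysates, normalized to β-actin relative to untreated control. Densitometry from 4 independent experiments, mean ± SD, Student's t-test.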

[4] = biological target: Oxidized low-density lipoprotein receptor 1 (Homo sapiens) (UniProt P78380); test: Inhibition of L5-activated LOX1-induced p38 MAPK phosphorylation in HAEC preincubated for 30 mins followed by L5 induction measured after 120 mins by Western blot analysis
How it was run: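 HAECs pretreated 30 min with TS92 anti-LOX-1 antibody (10 µg/mL), SB203580 (2 µM) or vehicle, then ± L5 or L1 control (50 µg/mL) for 120 min. Phospho-p38 immunoblot normalized to total p38. Densitometry, 4 experiments, mean ± SD.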

[5] = biological target: MAP kinase p38 (Homo sapiens) (UniProt O15264+Q15759+Q16539+P53778); test: Activation of PI3K/Akt/eNOS signaling in HAEC assessed as inhibition of L5-induced p38 MAPK phosphorylation preincubated for 30 mins followed by L5 induction measured after 120 mins by Western blot analysis in presence of PI3K inhibitor wortmannin, Akt inhibitor, eNOS inhibitor L-NAME; format: protein assay
How it was run: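 HAECs pretreated 30 min with vehicle (0.1% DMSO), wortmannin (20 nM), Akt inhibitor (2 nM) or L-NAME (0.1 mM), then ± agent (0.3, 1 or 3 µM) 30 min, then L5 (50 µg/mL) 120 min. Phospho-p38 MAPK immunoblot normalized to total p38 MAPK relative to vehicle control. Densitometry, 4 independent experiments, mean ± SD, t-test.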

Homo sapiens [6] = species on record: Homo sapiens; test: Activation of PI3K/Akt/eNOS signaling in HAEC assessed as inhibition of L5-induced caspase-3 activation preincubated for 30 mins followed by L5 induction measured after 24 hrs by Western blot analysis in presence of PI3K inhibitor wortmannin, Akt inhibitor, eNOS inhibitor L-NAME
How it was run: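 Primary HAECs (passage 3–4, 2% FBS complete medium) pretreated 30 min with vehicle (0.1% DMSO) or L-NAME (0.1 mM), then 3 µM test agent 30 min, then ± L5 (50 µg/mL) 24 h. Active caspase-3 measured by immunoblot on 50 µg lysate, normalized to β-actin relative to vehicle control. Densitometry, n = 4, mean ± SD, Student's t-test.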

[7] = biological target: T1, Nitric oxide synthase 3 (Homo sapiens) (UniProt P29474); test: Induction of eNOS phosphorylation in HAEC at 3 uM after 10 to 30 mins by Western blot analysis
T1 sequence (whole entry): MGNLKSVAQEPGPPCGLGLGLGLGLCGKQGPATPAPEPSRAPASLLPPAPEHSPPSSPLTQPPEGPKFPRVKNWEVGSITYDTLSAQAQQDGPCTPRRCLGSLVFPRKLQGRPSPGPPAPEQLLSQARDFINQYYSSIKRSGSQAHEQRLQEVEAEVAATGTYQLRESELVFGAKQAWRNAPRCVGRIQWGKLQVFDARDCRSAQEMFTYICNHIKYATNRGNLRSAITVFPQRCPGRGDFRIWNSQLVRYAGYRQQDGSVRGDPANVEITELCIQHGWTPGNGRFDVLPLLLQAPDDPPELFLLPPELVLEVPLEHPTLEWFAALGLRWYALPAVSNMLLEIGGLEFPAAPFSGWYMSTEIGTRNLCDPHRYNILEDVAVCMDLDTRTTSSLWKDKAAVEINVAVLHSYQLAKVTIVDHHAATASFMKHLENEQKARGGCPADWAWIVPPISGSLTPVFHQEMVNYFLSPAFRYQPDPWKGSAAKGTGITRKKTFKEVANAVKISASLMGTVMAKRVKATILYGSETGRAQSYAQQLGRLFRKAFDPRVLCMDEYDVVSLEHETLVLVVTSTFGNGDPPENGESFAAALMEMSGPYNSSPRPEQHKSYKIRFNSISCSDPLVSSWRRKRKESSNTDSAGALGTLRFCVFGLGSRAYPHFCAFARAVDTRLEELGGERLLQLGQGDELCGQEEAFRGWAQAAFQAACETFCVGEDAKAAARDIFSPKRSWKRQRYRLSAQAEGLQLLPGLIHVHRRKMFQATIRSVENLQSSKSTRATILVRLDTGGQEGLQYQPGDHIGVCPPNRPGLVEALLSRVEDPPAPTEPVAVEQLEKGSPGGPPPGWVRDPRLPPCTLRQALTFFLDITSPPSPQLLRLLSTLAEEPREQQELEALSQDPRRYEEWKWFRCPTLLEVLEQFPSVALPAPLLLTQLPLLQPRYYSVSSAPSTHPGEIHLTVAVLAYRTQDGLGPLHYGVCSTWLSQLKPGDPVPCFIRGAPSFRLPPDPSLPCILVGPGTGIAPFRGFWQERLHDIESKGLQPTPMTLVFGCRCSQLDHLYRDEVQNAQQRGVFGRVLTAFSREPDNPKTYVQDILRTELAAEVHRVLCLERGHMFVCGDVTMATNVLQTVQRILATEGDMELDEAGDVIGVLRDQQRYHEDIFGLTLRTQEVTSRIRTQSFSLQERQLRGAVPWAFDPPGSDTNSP
How it was run: (§1)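 HAECs treated with 3 µM agent or vehicle (0.1% DMSO) for 10, 30, 60, 120 and 240 min. Lysates were immunoblotted for p-eNOS and p-Akt, normalized to total eNOS or Akt relative to vehicle control. Densitometry, 4 independent experiments, mean ± SD, Student's t-test.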

[8] = biological target: T1, Nitric oxide synthase 3 (Homo sapiens); test: Induction of eNOS phosphorylation in HAEC at 3 uM after 60 to 240 mins by Western blot analysis; how it was run: as §1
Homo sapiens [9] = species on record: Homo sapiens; test: Induction of Akt phosphorylation in HAEC at 3 uM after 10 to 30 mins by Western blot analysis; how it was run: as §1
Homo sapiens [10] = species on record: Homo sapiens; test: Induction of Akt phosphorylation in HAEC at 3 uM after 60 to 240 mins by Western blot analysis; how it was run: as §1
[11] = biological target: T1, Nitric oxide synthase 3 (Homo sapiens); test: Induction of eNOS phosphorylation in HAEC at 3 uM measured at 30 mins by Western blot analysis in presence of wortmannin and Akt inhibitor
How it was run: (§2)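 HAECs pretreated 30 min with vehicle (0.1% DMSO), 20 nM wortmannin or 2 nM Akt inhibitor, then ± 3 µM agent for 30 min. p-Akt and p-eNOS were immunoblotted and normalized to β-actin relative to vehicle control. Densitometry, n = 4 independent experiments, mean ± SD, t-test.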

Homo sapiens [12] = species on record: Homo sapiens; test: Induction of Akt phosphorylation in HAEC at 3 uM measured at 30 mins by Western blot analysis in presence of wortmannin and Akt inhibitor; how it was run: as §2
Homo sapiens [13] = species on record: Homo sapiens; test: Reversal of L5-induced Akt dephosphorylation in HAEC at 3 uM preincubated for 30 mins followed by L5 induction measured after 24 hrs by Western blot analysis
How it was run: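 HAECs pretreated 30 min with vehicle (0.1% DMSO) or 3 µM agent, then ± L5 (50 µg/mL) for 24 h. p-Akt immunoblot normalized to β-actin relative to vehicle control. Densitometry, 4 independent experiments, mean ± SD, Student's t-test.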

**Q.** `Oc1ccc2c(c1)OCO2` was tested. Which Activity (Syrian golden hamster) did it give?
**A.** Active

**Q.** And the inhibition (Homo sapiens [1])?
**A.** Dose-dependent effect

**Q.** And the inhibition [2]?
**A.** Active

**Q.** What about the inhibition (Homo sapiens [3]) of the same compound?
**A.** Active

**Q.** What about the inhibition [4] of the same compound?
**A.** Dose-dependent effect

**Q.** And the inhibition [5]?
**A.** inactive

**Q.** What about the inhibition (Homo sapiens [6]) of the same compound?
**A.** inactive

**Q.** What about the Activity [7] of the same compound?
**A.** Active

**Q.** What about the Activity [8] of the same compound?
**A.** inactive

**Q.** And the Activity (Homo sapiens [9])?
**A.** Active

**Q.** What about the Activity (Homo sapiens [10]) of the same compound?
**A.** inactive

**Q.** What about the Activity [11] of the same compound?
**A.** inactive

**Q.** And the Activity (Homo sapiens [12])?
**A.** inactive

**Q.** And the Activity (Homo sapiens [13])?
**A.** Active
